Data set [1] can be described thus: Toxicity in nu/nu Br athymic mouse xenografted with human E2S-stimulated MCF7 cells assessed as whitish deposit at injection site at 30 mg/kg, sc administered 6 days per week for 28 days using MC/EtOH formulation by TLC analysis. The following applies: in vivo. On the technique in general: Xenograft models place foreign cells or tissue in a host animal.
Data set [2] has as its system Mus musculus. Briefly: Osteogenic activity in ovariectomized-induced C57BL/6 mouse model of osteoporosis assessed as recovery of tibia calcium content at 30 mg/kg, sc administered 6 days per week for 70 days using MC/EtOH formulation by Triple Quad ICP-MS analysis relative to control. It is filed as functional. An outline of the steps: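 Female C57BL/6 mice (63–70 days) ovariectomized under isoflurane; sham controls kept. 8/group, dosed SC in 0.1 mL MC:EtOH (92:8) for 70 days. Tibias excised and weighed (mg/g body weight). Calcium measured by ICP-MS after calcination at 600 °C for 6 h and HNO3 microwave digestion; expressed as mg/g tibia.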

Data set [3] can be described thus: Plasma concentration in Balb/c mouse at 2 mg/kg, sc administered as single dose using MC/EtOH formulation measured at 1 hr by LC-MS/MS analysis. Format: ADME, organism-based. A digest of the protocol: (§1)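 Female Balb/c mice, fasted 8 h with free water, given a single dose in 0.1 mL vehicle: EO-33 dissolved in EtOH, then aqueous 0.4% methylcellulose added to a final 8% EtOH. Sacrificed under isoflurane at 1, 3, 7, 12 and 24 h (2–3 mice/group). Cardiac blood collected into K-EDTA and plasma stored at −80 °C. LC-MS/MS on 100 µL plasma. AUC0-24h taken from the five time points.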

For data set [4], the system named is Mus musculus. Briefly: In vivo inhibition of STS in ovariectomized Balb/c mouse assessed as reduction in E1S-stimulated uterus weight at 30 mg/kg, sc administered twice daily starting from day 2 to day 10 using MC/EtOH formulation and E1S addition on day 5 to 10 measured on day 11 relative to control. Format: functional. A digest of the protocol: (§2)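 Female Balb/c mice (15–20 g) ovariectomized under isoflurane, 5/group. Inhibitor given SC in 0.1 mL MC:EtOH (92:8) on days 2–10. E1S (2 µg/mouse, BID) or E1 (0.06 µg/mouse, ID) given SC on days 5–10. Vehicle controls included. Uterus dissected and weighed on day 11. Means ± SEM.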

Data set [5] can be described thus: Plasma concentration in Balb/c mouse at 30 mg/kg, sc administered as single dose using MC/EtOH formulation measured after 12 hrs by LC-MS/MS analysis. Format: ADME, organism-based. A digest of the protocol:
as §1

Data set [6] in a line: Plasma concentration in Balb/c mouse at 30 mg/kg, po administered via gavage as single dose using SO/DMSO formulation measured after 7 hrs by LC-MS/MS analysis. Format: ADME, organism-based. An outline of the steps:
(§3)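 Female Balb/c mice, fasted 8 h, given a single dose in 0.1 mL of PG or sunflower oil holding a final 8% DMSO. Sacrificed under isoflurane at 7 h (2–3 mice/group). Cardiac blood collected into K-EDTA and plasma analysed by LC-MS/MS.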

The test system of data set [7] is Mus musculus. Briefly: Anti-estrogenic activity in ovariectomized Balb/c mouse assessed as reversal of E1-induced estrogenic effect at 30 mg/kg, sc administered once daily starting from day 2 to day 10 using MC/EtOH formulation and E1 addition on day 5 to 10 measured on day 11. The following applies: in vivo. Format: organism-based. A digest of the protocol: as §2

Data set [8] in a line: AUC (0 to 24 hrs) in Balb/c mouse assessed as (4-(((furan-2-ylmethyl)((5-methylthiophen-2-yl)methyl)amino)methyl)phenyl)(7-hydroxy-3,4-dihydroisoquinolin-2(1H)-yl)methanone level at 30 mg/kg, po administered via gavage as single dose using MC/EtOH formulation by LC-MS/MS analysis. It is filed as ADME, organism-based. The following applies: in vivo. Set-up: dose 30 mg/kg, time < 24 hr, route oral.

Data set [9] in a line: Plasma concentration in Balb/c mouse at 10 mg/kg, sc administered as single dose using MC/EtOH formulation measured after 12 hrs by LC-MS/MS analysis. It is filed as ADME, organism-based. A digest of the protocol: as §1
A short description of data set [10]: Plasma concentration in Balb/c mouse at 2 mg/kg, sc administered as single dose using MC/EtOH formulation measured after 3 hrs by LC-MS/MS analysis. It is filed as ADME, organism-based. An outline of the steps: as §1
Data set [11] is described as follows: AUC (0 to 24 hrs) in Balb/c mouse assessed as (4-(((furan-2-ylmethyl)((5-methylthiophen-2-yl)methyl)amino)methyl)phenyl)(7-hydroxy-3,4-dihydroisoquinolin-2(1H)-yl)methanone level at 30 mg/kg, sc administered as single dose using MC/EtOH formulation by LC-MS/MS analysis. The following applies: in vivo. Set-up: time < 24 hr, dose 30 mg/kg, route subcutaneous. It is filed as ADME, organism-based.

Data set [12] is described as follows: Plasma concentration in Balb/c mouse at 10 mg/kg, sc administered as single dose using MC/EtOH formulation measured at 1 hr by LC-MS/MS analysis. It is filed as ADME, organism-based. A digest of the protocol:
as §1

Data set [13] in a line: Toxicity in ovariectomized-induced C57BL/6 mouse model of osteoporosis assessed as effect on body weight at 30 mg/kg, sc administered 6 days per week for 70 days using MC/EtOH formulation measured post last dose. The following applies: in vivo. Format: organism-based. An outline of the steps:
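Female C57BL/6 mice, 63-70 days old, ovariectomized under isoflurane (sham-operated controls), randomized by weight into groups of 8. Treated SC in 0.1 mL MC:EtOH (92:8) over 70 days; sham and OVX controls received vehicle alone. Mice weighed at the end of the protocol before necropsy.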

Data set [14] can be described thus: AUC (0 to 24 hrs) in Balb/c mouse at 30 mg/kg, sc administered as single dose using MC/EtOH formulation by LC-MS/MS analysis. The following applies: in vivo. Set-up: dose 30 mg/kg, time < 24 hr, route subcutaneous. Format: ADME, organism-based. A digest of the protocol:
as §1

Data set [15] in a line: Plasma concentration in Balb/c mouse at 30 mg/kg, sc administered as single dose using MC/EtOH formulation measured at 1 hr by LC-MS/MS analysis. It is filed as ADME, organism-based. A digest of the protocol: as §1
Data set [16] concerns Mus musculus. Briefly: In vivo inhibition of STS in ovariectomized Balb/c mouse assessed as reduction in E1S-stimulated uterus weight at 15 mg/kg, sc administered twice daily starting from day 2 to day 10 using MC/EtOH formulation and E1S addition on day 5 to 10 measured on day 11 relative to control. It is filed as functional. A digest of the protocol: as §2
Data set [17] can be described thus: Lipophilicity, log P of the compound. Format: physicochemical. The following applies: octanol/water.
A short description of data set [18]: Plasma concentration in Balb/c mouse at 10 mg/kg, sc administered as single dose using MC/EtOH formulation measured after 3 hrs by LC-MS/MS analysis. It is filed as ADME, organism-based. A digest of the protocol: as §1
The nature of data set [19]: AUC (0 to 24 hrs) in Balb/c mouse at 2 mg/kg, sc administered as single dose using MC/EtOH formulation by LC-MS/MS analysis. Format: ADME, organism-based. Set-up: dose 2 mg/kg, time < 24 hr, route subcutaneous. The following applies: in vivo. An outline of the steps:
as §1

A short description of data set [20]: AUC (0 to 24 hrs) in Balb/c mouse at 10 mg/kg, sc administered as single dose using MC/EtOH formulation by LC-MS/MS analysis. Also noted: dose 10 mg/kg, time < 24 hr, route subcutaneous. Format: ADME, organism-based. The following applies: in vivo. An outline of the steps: as §1
Data set [21] is described as follows: Plasma concentration in Balb/c mouse at 30 mg/kg, sc administered as single dose using PG/DMSO formulation measured after 7 hrs by LC-MS/MS analysis. It is filed as ADME, organism-based. A digest of the protocol: as §3
The next data set concerns MCF7. Briefly: Antitumor activity against human MCF7 cells xenografted in nu/nu Br athymic mouse assessed as effect on […]-stimulated tumor growth by measuring tumor size at 30 mg/kg, sc administered 6 days per week for […] using MC/EtOH formulation measured post-last dose (reference value: 171 %). Format: functional.
Data set [22] in a line: Plasma concentration in Balb/c mouse at 30 mg/kg, po administered via gavage as single dose using MC/EtOH formulation measured after 12 hrs by LC-MS/MS analysis. Format: ADME, organism-based. A digest of the protocol: as §1
A short description of data set [23]: Plasma concentration in Balb/c mouse at 30 mg/kg, sc administered as single dose using MC/EtOH formulation measured after 3 hrs by LC-MS/MS analysis. It is filed as ADME, organism-based. An outline of the steps: as §1

SMILES strings stand for the structures.

These results are taken from ChEMBL document CHEMBL4396876, “Antisulfatase, Osteogenic, and Anticancer Activities of Steroid Sulfatase Inhibitor EO-33 in Mice” (J Med Chem, 2019).

What is called inhibition in vivo is the percentage by which the read-out fell short of the control. What is called AUC is the area under the concentration-time curve, a measure of exposure. One may read the AUC(0-t) as the area under the concentration-time curve up to a stated or last time point. As usually defined, the logP is a log measure of how a compound divides between an organic and an aqueous phase. Low readings indicate a more hydrophilic compound, high ones a more lipophilic compound. Regarding `Cc1ccc(CN(Cc2ccc(C(=O)N3CCc4ccc(OS(N)(=O)=O)cc4C3)cc2)Cc2ccco2)s1`, the Activity result was “Toxic” in data set [1]; 71% with Mus musculus [2]; “Non-Toxic” in the data set on Mus musculus [7]; “Non-Toxic” in data set [13]; 72% in the data set on MCF7. Further, the results for the concentration at 1 h in data set [3], in data set [12] and in [15] were 681 ng/mL, 2600 ng/mL and 2600 ng/mL, respectively. Moreover, in the data set with Mus musculus [4], the inhibition in vivo at 30 mg/kg worked out at 69%. The concentration at 12 h came to 64 ng/mL in data set [5], 4 ng/mL in [9] and 3 ng/mL in [22]. Further, the concentration at 7 h in [6] was 49 ng/mL; in [21], 381 ng/mL. For the same compound, the AUC in data set [8] was determined as 10 ng·h/mL; in data set [11], 269 ng·h/mL. For the same compound, the values for the concentration at 3 h in [10], in [18] and in data set [23] were 33 ng/mL, 398 ng/mL and 2190 ng/mL, respectively. In addition, the results for the AUC(0-t) at 24 h in [14], in data set [19] and in [20] were 13500 ng·h/mL, 1130 ng·h/mL and 5200 ng·h/mL, respectively. Besides, the inhibition in vivo at 15 mg/kg in the data set on Mus musculus [16] was found to be 49%. In addition, the logP in data set [17] is 4.02.
